Compound activity from PubChem.
RGS4 inh – RGS4 inhibitors, primary screen, cell-based, HEK293 M3R inducible RGS4, calcium flux; Regulator of G-protein signaling 4 (Homo sapiens), P49798; Fluo-4 calcium flux; stronger effect = higher value; triggered by carbachol at its EC20; B-score at 10 µM; 310,000 compounds, 0.45% hits; AID 463165, 2010;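 active means B-score, a plate-corrected calcium signal, over three deviations above library mean, with baseline fluorescence within five deviations of library mean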;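 further: RGS4 expression induced by doxycycline in cells with stable M3 receptor; B-score is computed from the integrated fluorescence ratio over baseline after carbachol; higher B-score means a larger calcium signal and so more RGS4 inhibition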
Target sequence (P49798 whole entry, looked up): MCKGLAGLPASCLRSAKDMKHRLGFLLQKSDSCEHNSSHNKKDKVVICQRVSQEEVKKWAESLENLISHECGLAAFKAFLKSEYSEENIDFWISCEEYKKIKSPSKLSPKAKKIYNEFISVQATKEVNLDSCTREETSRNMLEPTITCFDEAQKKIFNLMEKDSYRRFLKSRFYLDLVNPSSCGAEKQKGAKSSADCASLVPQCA
MrgX1 ag – agonists of human MrgX1 receptor, primary screen, HEK293 cells, Fluo-4 calcium flux | Fluo-4 calcium fluorescence, agonist mode; stronger effect = higher value | B-score at 10 µM | 310,000 compounds, 0.44% hits | AID 588627, 2011;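 active means calcium response B-score plate-corrected fluorescence ratio at least 3 library SD, with starting fluorescence B-score inside 5 SD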
Target sequence (Q96LB2 whole entry, looked up): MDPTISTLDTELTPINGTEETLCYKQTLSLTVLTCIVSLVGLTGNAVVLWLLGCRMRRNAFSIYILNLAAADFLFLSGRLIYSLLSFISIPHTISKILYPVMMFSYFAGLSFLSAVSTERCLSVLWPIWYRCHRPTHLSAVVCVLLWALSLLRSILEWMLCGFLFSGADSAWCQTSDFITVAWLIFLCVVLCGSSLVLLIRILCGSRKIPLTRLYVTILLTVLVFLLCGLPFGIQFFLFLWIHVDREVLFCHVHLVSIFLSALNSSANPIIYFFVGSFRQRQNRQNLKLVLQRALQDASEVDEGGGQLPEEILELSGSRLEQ
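System: HEK293 cells stably expressing human MrgX1 receptor; Dosing: test compound in the initial addition of three; Schedule: overnight plating, then 30 min 37 °C plus 30 min room-temperature dye loading; Detection: kinetic calcium dye fluorescence, Fluo-4 NW; Controls: per-plate positive and negative controls for Z′ factor.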
MrgX1 PAM – positive allosteric modulators of MrgX1, primary screen, HEK293 cells, Fluo-4 calcium flux. Mas-related G-protein coupled receptor member X1 (Homo sapiens), Q96LB2. FDSS; stronger effect = higher value. B-score at 10 µM. 310,000 compounds, 0.63% hits. AID 588675, 2011;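 active means plate-corrected calcium response at least 3 library SD above typical, normal starting fluorescence, not activating the receptor alone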;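 further: compound read alongside a low EC10 to EC30 dose of BAM8-22 agonist; peak minus trough fluorescence over baseline measured at the second addition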
MrgX1 antag – antagonists of human MrgX1 receptor, primary screen, HEK293 cells, Fluo-4 calcium flux; BAM8-22 antagonism; stronger effect = lower value; B-score at 10 µM; 310,000 compounds, 1.3% hits; AID 588676, 2011;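 active means calcium-response B-score plate-corrected more than 3 library SD below zero, starting fluorescence within 5 deviations, no agonist response on first addition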;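 further: peak minus trough fluorescence over baseline after final BAM8-22 challenge near maximal dose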
RGS4 act – RGS4 potentiators or activators, primary screen, cell-based, HEK293 M3R inducible RGS4, calcium flux | AID 463111, 2010 | carbachol calcium flux Fluo4; stronger effect = lower value | 310,000 compounds, 0.92% hits | B-score at 10 µM;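 active means B-score of the integrated calcium signal more than 4 SD below the library mean, with starting fluorescence not abnormally high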;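 further: negative B-score means reduced calcium response which marks RGS4 activation or potentiation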
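Also added: carbachol at ECmax as muscarinic agonist stimulus; Assay system: HEK293 cells with stable M3R and inducible RGS4; Timing: overnight RGS4 induction, 30 min dye load 37 °C, 20 min compound RT; Measured by: Fluo4-AM (2 µM) calcium-flux fluorescence, kinetic read.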
RGS4 activ val – reduced carbachol calcium response, RGS4-induced M3R cells, confirmation, RGS4 activator project, cell-based, HEK293 M3R/RGS4 inducible, calcium flux, duplicate | shares compounds with RGS4 act | carbachol calcium flux Fluo4 | inhibition, % at 10 µM | 1,100 compounds, 89% hits | AID 602282, 2012;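 active means inhibition above 3 SD of the buffer control wells, cut at about 41% in these data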;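 further: signal is the integrated peak-minus-minimum Fluo4 fluorescence over baseline ratio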
M3R Ca counter – counter-screen for RGS4 activators: effect in non-induced cells; inhibition, % at 10 µM; AID 602283; shares compounds with RGS4 act; 1,100 compounds, 82% hits; HEK293 M3R non-induced RGS4, Fluo4 calcium flux; after carbachol challenge at its EC90;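 active means inhibition exceeding 3 SD of buffer-only control wells, cut at about 26% in these data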;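 further: percent drop in integrated peak-minus-baseline over baseline Fluo4 ratio after carbachol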
* marks the source's active call; other numbers are inactive results; i = inactive; . = no result given. Shown are actives, neighbours in structure and some others; about 3.5% of the full set was active somewhere.

SMILES	RGS4 inh	MrgX1 ag	MrgX1 PAM	MrgX1 antag	RGS4 act	RGS4 activ val	M3R Ca counter
Cc1ccc(C(=O)Nc2cccc(C(=O)NCc3ccccc3)c2)o1	i	i	i	i	i	.	.
CCOc1ccccc1N1CCN(c2ncnc3scc(-c4ccc(OC)cc4)c23)CC1	i	i	i	i	-11*	90*	43*
COc1ccccc1C(=O)Nc1nc(-c2ccc3c(c2)OCCO3)cs1	i	i	i	i	-8.8*	88*	62*
O=C1/C(=C\c2ccccn2)SC(=S)N1Nc1ncc(C(F)(F)F)cc1Cl	i	i	i	i	i	.	.
CC1=NN2C(=N)/C(=C\c3ccc(SCc4ccccc4)o3)C(=O)N=C2S1	i	i	i	i	i	.	.
CCN(CC)CC#CCOC(c1ccccc1)c1ccccc1	i	i	i	i	-9.2*	88*	57*
COC(=O)c1ccc(C(=O)OC)c(NC(=O)COC(=O)CC2CC3CCC2C3)c1 (configuration not stated)	i	i	i	i	-9.7*	90*	33*
O=C(c1cc(-c2ccccc2)nc2ccccc12)N1CCOCC1	i	i	i	i	i	.	.
O=C(COC(=O)/C=C/c1cn(-c2ccccc2)nc1-c1ccc2c(c1)OCCO2)NC1CCS(=O)(=O)C1 (configuration not stated)	i	i	i	i	-8.5*	.	.
N#Cc1ccccc1NC(=O)c1ccc2c(Cl)c3c(nc2c1)CCCC3	i	i	i	i	-8.1*	72*	47*
Cc1c(C(=O)N2CCN(c3ccc(F)cc3)CC2)sc2ncnc(N3CCN(c4ccccn4)CC3)c12	i	i	i	i	-8.9*	92*	84*
COc1ccc(NC(=O)NC2CCCCCCC2)cc1OC	i	i	i	i	i	.	.
Cc1cc(Br)ccc1OCCCCN1CCC(C)CC1	i	i	i	i	-8.5*	89*	64*
Cc1csc(N/N=C/c2ccccc2F)n1	i	i	i	i	i	.	.
CCCc1nc2ccccc2c(C(=O)OCC(=O)Nc2cccc(S(=O)(=O)N3CCOCC3)c2)c1CC	i	i	i	i	-8.9*	92*	92*
O=C(Nc1ccc(N2CCN(C(=O)c3ccco3)CC2)c(Cl)c1)c1cc2ccccc2o1	i	i	i	i	-8.7*	93*	64*
O=C1CCc2cc(S(=O)(=O)NCCc3ccc(Cl)cc3)cc3c2N1CC3	i	.	.	.	i	.	.
Cc1ccc2nc(C3CCCN3Cc3nc(CCC(C)C)no3)[nH]c2c1 (configuration not stated)	i	i	i	i	i	.	.
CN1CCN(C2=Nc3cc(F)ccc3Cc3ccccc32)CC1	i	i	i	i	i	.	.
CCOc1ccccc1NC(=O)CS(=O)(=O)c1cn(CC(=O)N2CCOCC2)c2ccccc12	i	i	i	i	i	.	.
CCOc1ccc(S(=O)(=O)NCCC(=O)NCC(c2ccccc2OC)N2CCCC2)cc1 (configuration not stated)	i	i	i	i	i	.	.
Cc1ccc(Sc2ccc(N)cc2C#N)cc1	i	i	i	i	-8.8*	83*	42*
C/C(=N\NC(=O)C1(C)CC1(Br)Br)c1cccc(NC(=O)c2ccc(C)o2)c1 (configuration not stated)	i	i	7*	i	-12*	92*	81*
CC(C)(C)OC(=O)N[C@@H](COCc1ccccc1)C(=O)N[C@@H](CO)[C@H](O)[C@@H]1C[C@@H]1C(=O)NC1CCCCC1	i	i	i	i	i	.	.
COc1ccc(N(CC(=O)N/N=C/c2ccc3c(c2)OCO3)S(=O)(=O)c2ccc(NC(C)=O)cc2)cc1	i	i	i	i	i	.	.
SMILES	RGS4 inh	MrgX1 ag	MrgX1 PAM	MrgX1 antag	RGS4 act	RGS4 activ val	M3R Ca counter
Cc1ccc(C(=O)Nc2ccc(CN3CCCCC3)cc2)c(C)c1	i	i	i	i	-8.5*	55*	84*
Cn1c(N)c(C(=O)Nc2cccc(Cl)c2)c(=O)n(C)c1=O	i	i	i	i	i	.	.
CC(OC(=O)c1cc(Br)ccc1O)C(=O)Nc1ccc(S(=O)(=O)N2CCCC2)cc1 (configuration not stated)	i	i	i	i	i	.	.
CC1CCCCN1C(=O)CCS(=O)(=O)c1cc2c(cc1Cl)NC(=O)CO2 (configuration not stated)	i	i	i	i	i	.	.
Cc1cc(=O)[nH]c(SCC(=O)Nc2ccc(F)cc2)c1C#N	i	i	i	i	i	.	.
Cc1ccc(C2N(c3ccccc3)C(=S)N3CCCN23)cc1 (configuration not stated)	i	i	i	i	-11*	94*	91*
COc1cccc(NC(=O)CN(C)C(=O)c2cc(-c3ccc(F)cc3)nc3ccccc23)c1	i	i	i	i	-7.6*	86*	64*
CN(C)Cc1ccccc1CCc1ccccc1	i	i	i	i	-8.3*	78*	42*
CC(C)c1ccc(N(CC(=O)N2CCOCC2)S(C)(=O)=O)cc1	i	i	i	i	i	.	.
OC(C#CCN1CCCC1)(c1ccccc1)c1ccccc1	i	i	i	i	-7.6*	94*	91*
Cc1ccc(S(=O)(=O)NCC(=O)NCC2CCCCC2)cc1C	i	i	i	i	i	.	.
COc1ccccc1C(=O)NCC1CCN(c2ccc(S(=O)(=O)N3CCOCC3)cc2)CC1	i	i	i	i	-7.8*	93*	86*
CCC(C(=O)NCCC(C)C)n1ccc2cc(S(=O)(=O)N3CCCCC3)ccc21 (configuration not stated)	i	i	i	i	i	.	.
